Data from ChEMBL document CHEMBL4402513, “Bio-Inspired Dual-Selective BCL-2/c-MYC G-Quadruplex Binders: Design, Synthesis, and Anticancer Activity of Drug-like Imidazo[2,1-i]purine Derivatives” (J Med Chem, 2020).
The source made the active and inactive calls. The calls are words filed in the database; no cut-off is given here.

Key:
[1] = system: Quadruplex DNA; experiment: Binding affinity to synthetic BCL2 G4 quadruplex DNA assessed as change in melting temperature at 10 molar equiv to DNA measured after 10 mins by circular dichroism melting analysis; assay type: nucleic-acid assay
Procedure, shortened: (§1)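 CD melting of folded DNA (G4 10 µM, duplex 15 µM) in 20 mM KCl, 5 mM KH2PO4 (pH 7.0), without and with 10 molar equivalents of ligand. Tm was taken from curve fitting, and ΔTm = Tm(DNA+ligand) − Tm(DNA). Runs were done in triplicate and averaged.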

[2] = system: Quadruplex DNA; experiment: Binding affinity to synthetic c-MYC G4 quadruplex DNA assessed as change in melting temperature at 10 molar equiv to DNA measured after 10 mins by circular dichroism melting analysis; assay type: nucleic-acid assay; procedure, shortened: as §1
[3] = system: Quadruplex DNA; experiment: Binding affinity to synthetic c-KIT1 G4 quadruplex DNA assessed as change in melting temperature at 10 molar equiv to DNA measured after 10 mins by circular dichroism melting analysis; assay type: nucleic-acid assay; procedure, shortened: as §1
[4] = system: Quadruplex DNA; experiment: Binding affinity to human telomeric 23 G4 quadruplex DNA assessed as change in melting temperature at 10 molar equiv to DNA measured after 10 mins by circular dichroism melting analysis; assay type: nucleic-acid assay; procedure, shortened: as §1
[5] = Binding affinity to synthetic 20-mer hairpin duplex DNA assessed as change in melting temperature at 10 molar equiv to DNA measured after 10 mins by circular dichroism melting analysis; procedure, shortened: as §1
[6] = system: Jurkat; experiment: Cytotoxicity against human Jurkat cells assessed as reduction in cell viability measured after 48 hrs by combined MTT and trypan blue staining based cell counting assay; assay type: functional
Procedure, shortened: (§2)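 Cells were seeded at 10^4/well (HDF 10^3), grown 24 h, then treated 48 h at 5–100 µM in 0.5% v/v DMSO. Read-outs were MTT (1 h, 37 °C, absorbance 550 nm; Jurkat handled by centrifugation) combined with trypan blue live/dead counting into a survival index versus untreated cells. IC50 came from nonlinear regression, n = 6 per experiment ×3 (n = 18), mean ± SEM.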

[7] = system: Jurkat; experiment: Cytotoxicity against human Jurkat cells assessed as cell viability at 50 uM measured after 48 hrs by combined MTT and trypan blue staining based cell counting assay relative to control; assay type: functional; conditions: read-out: Activity; procedure, shortened: as §2
[8] = system: MCF7; experiment: Cytotoxicity against human MCF7 cells assessed as reduction in cell viability measured after 48 hrs by combined MTT assay; assay type: functional, cell-based; conditions: MCF7, 48 h; procedure, shortened: as §2
[9] = system: HCT-116; experiment: Cytotoxicity against human HCT116 cells assessed as reduction in cell viability measured after 48 hrs by combined MTT assay; assay type: functional, cell-based; conditions: HCT-116, 48 h; procedure, shortened: as §2
[10] = system: A-375; experiment: Cytotoxicity against human A375 cells assessed as reduction in cell viability measured after 48 hrs by combined MTT assay; assay type: functional, cell-based; conditions: A-375, 48 h; procedure, shortened: as §2
[11] = system: HaCaT; experiment: Cytotoxicity against human HaCaT cells assessed as reduction in cell viability measured after 48 hrs by combined MTT assay; assay type: cell-based; procedure, shortened: as §2
[12] = system: NHDF; experiment: Cytotoxicity against HDF cells assessed as reduction in cell viability measured after 48 hrs by combined MTT assay; assay type: cell-based; conditions: Homo sapiens; procedure, shortened: as §2
[13] = system: Jurkat; experiment: Induction of apoptosis in human Jurkat cells assessed as viable cells at 25 uM measured after 48 hrs by Annexin V-FITC/propidium iodide staining based flow cytometry (reference value: 97%); assay type: functional; conditions: read-out: Activity
[14] = system: Jurkat; experiment: Induction of apoptosis in human Jurkat cells assessed as early apoptotic cells at 25 uM measured after 48 hrs by Annexin V-FITC/propidium iodide staining based flow cytometry (reference value: 0.3%); assay type: functional
[15] = system: Jurkat; experiment: Induction of apoptosis in human Jurkat cells assessed as late apoptotic cells at 25 uM measured after 48 hrs by Annexin V-FITC/propidium iodide staining based flow cytometry (reference value: 1.4%); assay type: functional
[16] = system: Jurkat; experiment: Down regulation of c-MYC mRNA expression in human Jurkat cells at 25 uM measured after 24 hrs by RT-qPCR analysis relative to control; assay type: functional
Procedure, shortened: (§3)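 Jurkat cells were treated 24 h at 25 µM, and total RNA was extracted with TRI Reagent. 0.5 µg RNA was reverse transcribed with MMLV RT and random primers (22 °C 10 min, 42 °C 60 min). SYBR qPCR ran 40 cycles (95/59/72 °C) in duplicate with GAPDH as reference. Relative expression was calculated by the […] method from at least three independent experiments.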

[17] = system: Jurkat; experiment: Down regulation of BCL2 mRNA expression in human Jurkat cells at 25 uM measured after 24 hrs by RT-qPCR analysis relative to control; assay type: functional; procedure, shortened: as §3
[18] = system: Jurkat; experiment: Down regulation of c-MYC expression in human Jurkat cells at 25 uM measured after 24 hrs by Western blot analysis relative to control; assay type: functional
Procedure, shortened: (§4)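 Jurkat cells treated 24 h at 25 µM were lysed in 50 mM Hepes pH 7.4, 50 mM NaCl, 1% Triton with protease inhibitors. Protein was quantified by Bradford and run on 10% SDS-PAGE to nitrocellulose. Blots were probed with anti-Bcl-2, anti-c-Myc and anti-β-actin and detected by ECL. Densitometry was normalised to β-actin and expressed as % of control; three independent experiments.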

[19] = system: Jurkat; experiment: Down regulation of BCL2 expression in human Jurkat cells at 25 uM measured after 24 hrs by Western blot analysis relative to control; assay type: functional; procedure, shortened: as §4
[20] = molecular target: Quadruplex DNA; experiment: Binding affinity to synthetic Cy5-fluorescently labeled c-MYC G4 quadruplex DNA by microscale thermophoresis method; assay type: nucleic-acid assay
Procedure, shortened: (§5)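 MST with Cy5-labelled oligonucleotides annealed at 1 µM in 5 mM KH2PO4/20 mM KCl (pH 7.0), then diluted in the same buffer with 0.1% Tween. DNA was held at 40 nM. Ligand was serially diluted 1:2 from a 4 mM DMSO stock and mixed 1:1 with DNA, giving 5% final DMSO. Kd was derived from thermophoresis binding curves.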

[21] = molecular target: Quadruplex DNA; experiment: Binding affinity to synthetic Cy5-fluorescently labeled BCL2 G4 quadruplex DNA by microscale thermophoresis method; assay type: nucleic-acid assay; procedure, shortened: as §5
[22] = molecular target: Quadruplex DNA; experiment: Binding affinity to synthetic Cy5-fluorescently labeled c-KIT1 G4 quadruplex DNA by microscale thermophoresis method; assay type: nucleic-acid assay; procedure, shortened: as §5
[23] = Binding affinity to synthetic Cy5-fluorescently labeled 20-mer hairpin duplex DNA by microscale thermophoresis method; procedure, shortened: as §5
[24] = system: Quadruplex DNA; experiment: Binding affinity to human Cy5-fluorescently labeled telomeric 23 G4 quadruplex DNA by microscale thermophoresis method; assay type: nucleic-acid assay; procedure, shortened: as §5
[25] = system: Quadruplex DNA; experiment: Binding affinity to synthetic c-MYC G4 quadruplex DNA up to 5:1 compound/DNA ratio by 1H-NMR analysis; assay type: nucleic-acid assay
Procedure, shortened: (§6)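 1H NMR titration of G4 DNA at 0.2 mM in H2O/D2O 9:1 containing 5 mM KH2PO4, 20 mM KCl, 0.2 mM EDTA (pH 7.0), with DPFGSE water suppression. Ligand aliquots from 20 mM deutero-DMSO stock were added in the tube up to 5:1 ligand/G4. Imino and aromatic proton shifts were monitored.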

[26] = system: Quadruplex DNA; experiment: Binding affinity to synthetic BCL2 G4 quadruplex DNA up to 5:1 compound/DNA ratio by 1H-NMR analysis; assay type: nucleic-acid assay; procedure, shortened: as §6

Compound: CN(C)CCCn1cnc2c1ncn1c(NC(C)(C)C)c(-c3ccc(Cl)cc3)nc21
- ΔTm [1]: 6.7 °C
- ΔTm [2]: 12.8 °C
- ΔTm [3]: 2.8 °C
- ΔTm [4]: 2.4 °C
- ΔTm [5]: -0.5 °C
- Activity [6]: Dose-dependent effect
- IC50 [6]: 17 µM
- viability at 50 µM [7]: 25%
- IC50 [8]: > 100 µM
- IC50 [9]: > 100 µM
- IC50 [10]: > 100 µM
- IC50 [11]: > 100 µM
- IC50 [12]: 80 µM
- viability at 25 µM [13]: 0.5%
- Activity [14]: 0.5%
- Activity [15]: 99%
- Activity [16]: 66%
- Activity [17]: 67%
- Activity [18]: 50%
- Activity [19]: 40%
- Kd [20]: 26 µM
- Kd [21]: 60 µM
- Kd [22]: 51 µM
- Activity [23]: inactive
- Activity [24]: inactive
- Activity [25]: Active
- Activity [26]: Active
